Test results as given in ChEMBL document CHEMBL2424622, “Development of amino-pyrimidine inhibitors of c-Jun N-terminal kinase (JNK): kinase profiling guided optimization of a 1,2,3-benzotriazole lead” (Bioorg Med Chem Lett, 2013).

Legend:
[1] = biological target: T1, Serine/threonine-protein kinase Nek1 (Homo sapiens) (UniProt Q96PY6); assay: Competitive binding affinity to NEK1 (unknown origin) at 10 uM in presence of ATP relative to control
T1 sequence (whole entry): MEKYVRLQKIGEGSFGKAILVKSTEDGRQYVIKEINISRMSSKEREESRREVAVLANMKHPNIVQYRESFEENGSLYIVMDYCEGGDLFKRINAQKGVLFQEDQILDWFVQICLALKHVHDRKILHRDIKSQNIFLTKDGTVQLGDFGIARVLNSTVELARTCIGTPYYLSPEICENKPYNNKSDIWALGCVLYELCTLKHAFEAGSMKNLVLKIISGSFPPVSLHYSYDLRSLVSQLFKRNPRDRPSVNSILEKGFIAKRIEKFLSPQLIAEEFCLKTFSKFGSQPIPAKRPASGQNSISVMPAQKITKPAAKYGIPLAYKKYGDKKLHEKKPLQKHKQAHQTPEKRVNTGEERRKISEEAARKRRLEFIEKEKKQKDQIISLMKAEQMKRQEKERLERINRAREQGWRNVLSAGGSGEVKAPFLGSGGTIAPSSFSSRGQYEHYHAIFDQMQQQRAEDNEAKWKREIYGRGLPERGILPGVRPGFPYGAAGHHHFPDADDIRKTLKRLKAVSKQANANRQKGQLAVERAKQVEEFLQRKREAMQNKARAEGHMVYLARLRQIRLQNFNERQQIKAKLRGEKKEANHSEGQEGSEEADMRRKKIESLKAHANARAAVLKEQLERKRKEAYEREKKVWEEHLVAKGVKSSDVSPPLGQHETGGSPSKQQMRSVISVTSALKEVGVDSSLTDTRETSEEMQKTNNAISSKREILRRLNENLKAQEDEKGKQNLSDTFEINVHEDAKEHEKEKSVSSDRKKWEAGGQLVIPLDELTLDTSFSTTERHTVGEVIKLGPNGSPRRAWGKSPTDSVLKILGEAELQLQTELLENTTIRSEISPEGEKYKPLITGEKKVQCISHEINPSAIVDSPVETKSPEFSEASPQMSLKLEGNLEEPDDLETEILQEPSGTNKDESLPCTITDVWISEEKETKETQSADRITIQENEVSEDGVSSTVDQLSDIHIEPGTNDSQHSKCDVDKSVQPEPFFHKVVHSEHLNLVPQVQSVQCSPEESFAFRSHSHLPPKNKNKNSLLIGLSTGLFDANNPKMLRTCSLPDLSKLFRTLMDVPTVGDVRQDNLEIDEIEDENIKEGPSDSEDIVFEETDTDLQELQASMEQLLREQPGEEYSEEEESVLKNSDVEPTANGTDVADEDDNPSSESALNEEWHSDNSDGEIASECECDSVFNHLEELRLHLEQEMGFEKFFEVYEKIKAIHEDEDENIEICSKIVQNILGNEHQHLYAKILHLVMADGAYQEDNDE

[2] = biological target: Mitogen-activated protein kinase 3 (Homo sapiens, UniProt P27361); assay: Competitive binding affinity to ERK1 (unknown origin) at 10 uM in presence of ATP relative to control
How it was run: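 In vitro ATP-site competition binding assay, part of profiling against a diverse panel of 128 kinases. Each compound was tested at a single concentration of 10 µM. Kinome selectivity was summarized as S15 selectivity scores.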

[3] = tested on: Mast/stem cell growth factor receptor Kit (Homo sapiens), P10721 [V559D]; assay: Competitive binding affinity to KIT V559D mutant (unknown origin) at 10 uM in presence of ATP relative to control
[4] = biological target: Cyclin-dependent kinase 9 (Homo sapiens) (UniProt P50750); assay: Competitive binding affinity to CDK9 (unknown origin) at 10 uM in presence of ATP relative to control
[5] = biological target: Serine/threonine-protein kinase 38-like (Homo sapiens) (UniProt Q9Y2H1); assay: Competitive binding affinity to NDR2 (unknown origin) at 10 uM in presence of ATP relative to control
How it was run: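 In vitro ATP-site competition binding assay across a diverse panel of 128 kinases, with compound tested at a single concentration. Kinase selectivity scores (S15) were calculated from the panel profiles.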

[6] = biological target: Tyrosine-protein kinase receptor Tie-1 (Homo sapiens) (UniProt P35590); assay: Competitive binding affinity to TIE1 (unknown origin) at 10 uM in presence of ATP relative to control
[7] = biological target: T2, Calcium/calmodulin-dependent protein kinase type IV (Homo sapiens) (UniProt Q16566); assay: Competitive binding affinity to CAMK4 (unknown origin) at 10 uM in presence of ATP relative to control
T2 sequence (whole entry): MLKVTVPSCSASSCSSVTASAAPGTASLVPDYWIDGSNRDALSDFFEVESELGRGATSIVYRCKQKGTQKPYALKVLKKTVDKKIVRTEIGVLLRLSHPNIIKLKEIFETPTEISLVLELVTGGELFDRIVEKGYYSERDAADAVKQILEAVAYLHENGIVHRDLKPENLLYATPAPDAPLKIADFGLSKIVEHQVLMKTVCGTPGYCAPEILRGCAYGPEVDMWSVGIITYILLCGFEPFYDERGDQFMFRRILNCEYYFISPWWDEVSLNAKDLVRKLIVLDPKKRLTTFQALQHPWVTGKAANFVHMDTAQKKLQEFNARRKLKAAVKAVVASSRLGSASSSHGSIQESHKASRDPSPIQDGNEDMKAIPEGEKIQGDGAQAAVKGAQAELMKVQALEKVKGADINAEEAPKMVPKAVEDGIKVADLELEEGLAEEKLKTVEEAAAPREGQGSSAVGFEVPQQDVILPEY

[8] = biological target: Phosphatidylinositol 4,5-bisphosphate 3-kinase catalytic subunit alpha isoform (Homo sapiens) (UniProt P42336); assay: Competitive binding affinity to PIK3CA (unknown origin) at 10 uM in presence of ATP relative to control
[9] = biological target: T3, Serine/threonine-protein kinase 17A (Homo sapiens) (UniProt Q9UEE5); assay: Competitive binding affinity to STK17A (unknown origin) at 10 uM in presence of ATP relative to control
T3 sequence (whole entry): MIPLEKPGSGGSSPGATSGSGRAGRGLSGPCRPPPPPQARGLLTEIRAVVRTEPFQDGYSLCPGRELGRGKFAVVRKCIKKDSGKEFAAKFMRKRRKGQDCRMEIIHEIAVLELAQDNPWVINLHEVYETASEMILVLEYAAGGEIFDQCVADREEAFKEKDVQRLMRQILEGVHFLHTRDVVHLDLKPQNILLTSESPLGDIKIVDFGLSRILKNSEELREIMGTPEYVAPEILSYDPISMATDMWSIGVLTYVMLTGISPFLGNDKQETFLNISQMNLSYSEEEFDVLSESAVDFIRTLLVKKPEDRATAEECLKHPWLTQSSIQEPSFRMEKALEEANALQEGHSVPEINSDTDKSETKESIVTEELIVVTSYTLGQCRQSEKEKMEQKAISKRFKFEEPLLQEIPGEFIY

Chain of Cyclin-dependent kinase 9 (Homo sapiens) (P50750 whole entry): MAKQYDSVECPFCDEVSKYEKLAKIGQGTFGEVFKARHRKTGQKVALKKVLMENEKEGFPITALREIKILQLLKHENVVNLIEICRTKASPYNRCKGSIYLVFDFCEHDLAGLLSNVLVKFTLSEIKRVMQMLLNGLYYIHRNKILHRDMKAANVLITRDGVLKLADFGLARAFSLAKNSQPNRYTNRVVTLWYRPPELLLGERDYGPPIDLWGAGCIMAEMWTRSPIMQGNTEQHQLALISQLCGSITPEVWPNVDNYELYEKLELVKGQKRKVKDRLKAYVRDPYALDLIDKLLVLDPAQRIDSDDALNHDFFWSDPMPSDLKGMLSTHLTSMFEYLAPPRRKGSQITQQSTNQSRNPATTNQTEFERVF
Chain of Serine/threonine-protein kinase 38-like (Homo sapiens) (Q9Y2H1 2-464 limits assumed): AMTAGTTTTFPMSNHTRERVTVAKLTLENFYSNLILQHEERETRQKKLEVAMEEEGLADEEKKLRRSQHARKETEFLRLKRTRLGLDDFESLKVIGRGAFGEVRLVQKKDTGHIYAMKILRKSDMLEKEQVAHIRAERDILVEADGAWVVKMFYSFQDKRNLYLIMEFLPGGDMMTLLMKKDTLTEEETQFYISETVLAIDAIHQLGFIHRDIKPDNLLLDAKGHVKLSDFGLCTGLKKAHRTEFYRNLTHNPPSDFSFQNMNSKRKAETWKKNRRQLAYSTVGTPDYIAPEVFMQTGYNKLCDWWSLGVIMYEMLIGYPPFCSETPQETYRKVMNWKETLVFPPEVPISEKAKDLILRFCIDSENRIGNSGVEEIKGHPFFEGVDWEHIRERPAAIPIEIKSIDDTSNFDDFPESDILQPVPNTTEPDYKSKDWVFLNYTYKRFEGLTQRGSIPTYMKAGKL
Chain of Phosphatidylinositol 4,5-bisphosphate 3-kinase catalytic subunit alpha isoform (Homo sapiens) (P42336 whole entry, canonical isoform): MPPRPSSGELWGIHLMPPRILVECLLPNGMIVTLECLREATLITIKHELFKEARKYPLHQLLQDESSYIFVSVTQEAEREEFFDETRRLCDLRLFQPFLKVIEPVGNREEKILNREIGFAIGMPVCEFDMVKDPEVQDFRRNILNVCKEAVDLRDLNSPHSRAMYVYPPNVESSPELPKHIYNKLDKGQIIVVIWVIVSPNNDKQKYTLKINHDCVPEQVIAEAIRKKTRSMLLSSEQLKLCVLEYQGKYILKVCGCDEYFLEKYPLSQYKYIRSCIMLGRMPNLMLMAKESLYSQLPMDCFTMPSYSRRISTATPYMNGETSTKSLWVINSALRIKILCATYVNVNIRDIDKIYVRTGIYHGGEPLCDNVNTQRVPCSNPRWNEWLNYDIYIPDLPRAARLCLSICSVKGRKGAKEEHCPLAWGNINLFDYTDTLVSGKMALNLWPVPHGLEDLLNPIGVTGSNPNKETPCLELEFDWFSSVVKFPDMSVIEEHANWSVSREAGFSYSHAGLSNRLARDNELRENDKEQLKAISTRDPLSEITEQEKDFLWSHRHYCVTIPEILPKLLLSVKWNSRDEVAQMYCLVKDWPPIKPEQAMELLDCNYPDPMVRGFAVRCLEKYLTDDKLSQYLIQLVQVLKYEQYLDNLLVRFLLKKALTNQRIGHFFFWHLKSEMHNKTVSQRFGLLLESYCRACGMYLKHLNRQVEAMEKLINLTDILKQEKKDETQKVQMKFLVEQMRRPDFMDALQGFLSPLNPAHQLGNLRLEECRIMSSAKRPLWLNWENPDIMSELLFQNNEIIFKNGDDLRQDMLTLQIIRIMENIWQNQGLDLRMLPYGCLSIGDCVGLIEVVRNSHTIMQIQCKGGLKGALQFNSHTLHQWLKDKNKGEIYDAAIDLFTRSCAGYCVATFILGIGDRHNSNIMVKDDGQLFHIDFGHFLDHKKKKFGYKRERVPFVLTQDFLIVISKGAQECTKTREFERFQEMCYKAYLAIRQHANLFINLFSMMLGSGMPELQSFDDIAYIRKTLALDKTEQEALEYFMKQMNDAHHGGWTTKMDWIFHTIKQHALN
Chain of Mitogen-activated protein kinase 3 (P27361 whole entry): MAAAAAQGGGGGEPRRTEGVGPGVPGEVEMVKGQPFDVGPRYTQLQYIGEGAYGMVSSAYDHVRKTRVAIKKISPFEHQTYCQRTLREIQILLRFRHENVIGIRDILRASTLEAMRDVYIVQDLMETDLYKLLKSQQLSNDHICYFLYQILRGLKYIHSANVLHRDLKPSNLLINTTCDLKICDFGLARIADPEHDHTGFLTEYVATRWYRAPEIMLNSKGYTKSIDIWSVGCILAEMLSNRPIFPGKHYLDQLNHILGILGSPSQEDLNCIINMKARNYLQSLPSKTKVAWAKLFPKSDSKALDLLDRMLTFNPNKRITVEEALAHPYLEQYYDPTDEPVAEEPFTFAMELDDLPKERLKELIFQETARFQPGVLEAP
Chain of Mast/stem cell growth factor receptor Kit (Homo sapiens), P10721 [V559D] (P10721 whole entry V559D): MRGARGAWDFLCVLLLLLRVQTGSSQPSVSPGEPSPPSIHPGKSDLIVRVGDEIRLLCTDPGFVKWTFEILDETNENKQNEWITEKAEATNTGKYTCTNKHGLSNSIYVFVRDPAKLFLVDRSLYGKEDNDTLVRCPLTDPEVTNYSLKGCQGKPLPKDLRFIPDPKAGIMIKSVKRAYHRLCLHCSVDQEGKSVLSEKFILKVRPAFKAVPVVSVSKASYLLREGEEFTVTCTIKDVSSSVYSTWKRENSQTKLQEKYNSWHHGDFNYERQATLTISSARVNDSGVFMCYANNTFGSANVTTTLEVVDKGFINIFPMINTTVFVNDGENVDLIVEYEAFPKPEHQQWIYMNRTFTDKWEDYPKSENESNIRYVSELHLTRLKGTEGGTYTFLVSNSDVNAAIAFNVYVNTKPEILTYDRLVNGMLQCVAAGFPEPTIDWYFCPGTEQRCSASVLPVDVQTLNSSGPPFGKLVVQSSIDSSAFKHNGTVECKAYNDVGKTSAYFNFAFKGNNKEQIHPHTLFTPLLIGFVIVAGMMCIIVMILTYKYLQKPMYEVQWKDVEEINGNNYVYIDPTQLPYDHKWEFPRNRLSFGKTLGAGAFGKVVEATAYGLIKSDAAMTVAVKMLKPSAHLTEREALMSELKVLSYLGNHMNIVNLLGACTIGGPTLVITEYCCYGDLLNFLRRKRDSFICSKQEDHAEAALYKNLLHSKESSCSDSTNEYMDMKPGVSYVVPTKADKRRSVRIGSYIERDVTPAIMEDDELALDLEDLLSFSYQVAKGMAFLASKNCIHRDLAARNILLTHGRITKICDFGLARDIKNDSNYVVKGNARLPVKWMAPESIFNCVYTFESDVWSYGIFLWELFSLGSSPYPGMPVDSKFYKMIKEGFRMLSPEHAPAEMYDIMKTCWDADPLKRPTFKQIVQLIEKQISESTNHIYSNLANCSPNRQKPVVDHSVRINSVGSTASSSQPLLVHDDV
Chain of Tyrosine-protein kinase receptor Tie-1 (Homo sapiens) (P35590 whole entry): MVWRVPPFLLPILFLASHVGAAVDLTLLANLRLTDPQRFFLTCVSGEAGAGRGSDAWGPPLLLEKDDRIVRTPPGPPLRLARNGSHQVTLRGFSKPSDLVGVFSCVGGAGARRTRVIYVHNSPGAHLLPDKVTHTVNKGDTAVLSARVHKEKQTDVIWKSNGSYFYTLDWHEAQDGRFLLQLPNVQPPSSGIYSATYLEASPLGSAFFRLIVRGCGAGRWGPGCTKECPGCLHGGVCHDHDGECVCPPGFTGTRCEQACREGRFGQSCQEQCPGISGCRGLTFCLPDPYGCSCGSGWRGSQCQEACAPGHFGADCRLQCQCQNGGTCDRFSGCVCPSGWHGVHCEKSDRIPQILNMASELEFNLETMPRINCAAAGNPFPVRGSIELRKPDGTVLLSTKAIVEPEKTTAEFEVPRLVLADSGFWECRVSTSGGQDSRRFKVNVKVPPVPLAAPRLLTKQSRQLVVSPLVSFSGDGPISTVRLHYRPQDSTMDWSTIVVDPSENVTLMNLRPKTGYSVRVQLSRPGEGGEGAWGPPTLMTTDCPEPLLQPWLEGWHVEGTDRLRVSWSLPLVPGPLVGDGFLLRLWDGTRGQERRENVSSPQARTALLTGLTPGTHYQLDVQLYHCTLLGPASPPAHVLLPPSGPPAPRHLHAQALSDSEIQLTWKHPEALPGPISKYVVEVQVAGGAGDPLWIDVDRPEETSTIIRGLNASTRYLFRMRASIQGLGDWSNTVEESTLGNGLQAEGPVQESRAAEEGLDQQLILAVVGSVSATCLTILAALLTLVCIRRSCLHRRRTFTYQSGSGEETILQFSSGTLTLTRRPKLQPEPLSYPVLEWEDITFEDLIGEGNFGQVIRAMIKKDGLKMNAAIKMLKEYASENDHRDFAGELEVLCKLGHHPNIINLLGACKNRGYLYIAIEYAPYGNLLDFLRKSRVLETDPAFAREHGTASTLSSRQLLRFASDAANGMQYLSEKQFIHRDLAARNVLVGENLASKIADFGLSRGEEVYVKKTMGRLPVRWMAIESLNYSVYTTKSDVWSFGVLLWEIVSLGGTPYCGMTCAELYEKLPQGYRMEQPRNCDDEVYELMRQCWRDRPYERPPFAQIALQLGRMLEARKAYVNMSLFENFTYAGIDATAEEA

| SMILES | inhibition [1] [%] | inhibition [2] [%] | inhibition [3] [%] | inhibition [4] [%] | inhibition [5] [%] | inhibition [6] [%] | inhibition [7] [%] | inhibition [8] [%] | inhibition [9] [%] |
| --- | --- | --- | --- | --- | --- | --- | --- | --- | --- |
| CS(=O)(=O)CCCOc1cccc2c1ccn2-c1ccnc(N[C@H]2CC[C@H](C(=O)N3CCC(O)CC3)CC2)n1 | > 85 | > 85 | – | – | – | – | – | – | – |
| O[C@H]1CC[C@H](Nc2nccc(-n3ccc4ccccc43)n2)CC1 | 84 | < 50 | 73 | 85 | < 50 | < 50 | < 50 | < 50 | – |
| N[C@H]1CC[C@H](Nc2nccc(-n3nnc4ccccc43)n2)CC1 | – | – | – | – | – | – | – | – | 100 |
| O[C@H]1CC[C@H](Nc2nccc(-n3nnc4ccccc43)n2)CC1 | 98 | < 50 | 91 | 96 | < 50 | < 50 | 72 | 84 | – |
| O[C@H]1CC[C@H](Nc2nccc(-n3ncc4ccccc43)n2)CC1 | 96 | < 50 | 92 | 82 | < 50 | < 50 | < 50 | 78 | – |
| O=C([C@H]1CC[C@H](Nc2nccc(-n3nnc4ccccc43)n2)CC1)N1CCOCC1 | – | – | – | – | – | – | – | – | 97 |
| O[C@H]1CC[C@H](Nc2nccc(-c3n[nH]c4ccccc34)n2)CC1 | – | 80 | 99 | – | 72 | – | – | – | 100 |
